Activity calls are given as the source filed them.
Key:
[1] = molecular target: T1, Delta-type opioid receptor (Rattus norvegicus, UniProt P33533); experiment: Agonist activity at rat delta-opioid receptor expressed in C6 cell membrane assessed as [35S]GTPgammaS binding for 1 hr by liquid scintillation counting analysis; type: functional, cell membranes
[2] = molecular target: T2, Kappa-type opioid receptor (Homo sapiens, UniProt P41145); experiment: Agonist activity at human kappa-opioid receptor expressed in CHO cell membrane assessed as [35S]GTPgammaS binding for 1 hr by liquid scintillation counting analysis; type: functional, cell membranes
T2 sequence (P41145 whole entry): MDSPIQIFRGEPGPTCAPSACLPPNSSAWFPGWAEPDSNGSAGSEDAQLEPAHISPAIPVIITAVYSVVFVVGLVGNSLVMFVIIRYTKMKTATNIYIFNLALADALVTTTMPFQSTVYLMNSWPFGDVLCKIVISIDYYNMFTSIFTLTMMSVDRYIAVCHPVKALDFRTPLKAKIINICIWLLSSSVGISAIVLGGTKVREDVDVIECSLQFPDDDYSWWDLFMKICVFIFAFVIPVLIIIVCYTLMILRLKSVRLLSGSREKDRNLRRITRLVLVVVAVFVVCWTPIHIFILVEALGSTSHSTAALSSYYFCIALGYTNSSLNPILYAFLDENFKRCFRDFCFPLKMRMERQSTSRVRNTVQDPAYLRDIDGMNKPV

[3] = molecular target: T1, Delta-type opioid receptor; experiment: Displacement of [3H]diprenorphine from rat delta-opioid receptor expressed in C6 cell membrane for 1 hr by liquid scintillation counting analysis; type: cell membranes
[4] = molecular target: Delta-type opioid receptor (Rattus norvegicus) (UniProt P33533); experiment: Agonist activity at rat delta-opioid receptor expressed in C6 cell membrane assessed as [35S]GTPgammaS binding for 1 hr by liquid scintillation counting analysis relative to 10 uM DPDPE; type: functional, cell membranes
Sequence of Delta-type opioid receptor (Rattus norvegicus) (P33533 whole entry): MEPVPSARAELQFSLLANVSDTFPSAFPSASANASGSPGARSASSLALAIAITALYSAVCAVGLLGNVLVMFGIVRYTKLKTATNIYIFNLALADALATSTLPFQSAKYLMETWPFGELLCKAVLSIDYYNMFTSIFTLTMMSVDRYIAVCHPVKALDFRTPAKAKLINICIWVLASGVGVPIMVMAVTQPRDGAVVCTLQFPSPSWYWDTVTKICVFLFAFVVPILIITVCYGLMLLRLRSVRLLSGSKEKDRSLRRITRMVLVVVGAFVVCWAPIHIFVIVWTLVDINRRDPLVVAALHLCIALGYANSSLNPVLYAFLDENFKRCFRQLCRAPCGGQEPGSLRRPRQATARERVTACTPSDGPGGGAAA

[5] = molecular target: T2, Kappa-type opioid receptor; experiment: Agonist activity at human kappa-opioid receptor expressed in CHO cell membrane assessed as [35S]GTPgammaS binding for 1 hr by liquid scintillation counting analysis relative to 10 uM U69593; type: functional, cell membranes
[6] = molecular target: Mu-type opioid receptor (Rattus norvegicus) (UniProt P33535); experiment: Agonist activity at rat mu-opioid receptor expressed in C6 cell membrane assessed as [35S]GTPgammaS binding for 1 hr by liquid scintillation counting analysis relative to 10 uM DAMGO; type: functional, cell membranes
Sequence of Mu-type opioid receptor (Rattus norvegicus) (P33535 whole entry): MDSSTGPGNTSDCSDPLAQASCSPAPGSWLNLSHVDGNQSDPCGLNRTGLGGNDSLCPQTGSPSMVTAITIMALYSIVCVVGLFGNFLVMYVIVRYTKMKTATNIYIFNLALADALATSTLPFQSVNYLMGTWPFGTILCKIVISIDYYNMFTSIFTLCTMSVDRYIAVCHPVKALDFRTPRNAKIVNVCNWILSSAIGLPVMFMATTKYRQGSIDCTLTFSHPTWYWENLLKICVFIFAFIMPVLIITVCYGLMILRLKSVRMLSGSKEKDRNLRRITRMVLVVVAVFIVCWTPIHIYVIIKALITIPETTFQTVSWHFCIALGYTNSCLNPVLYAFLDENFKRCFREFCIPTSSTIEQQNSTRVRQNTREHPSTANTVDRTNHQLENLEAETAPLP

Rattus norvegicus = organism: Rattus norvegicus; experiment: Selectivity ratio, ratio of Ki for rat delta-opioid receptor to Ki for rat mu-opioid receptor
In short: (§1)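 Competition for 0.2 nM [3H]diprenorphine in membranes (20 µg protein) from C6 cells with rat MOR or DOR, or CHO cells with human KOR. 50 mM Tris-HCl pH 7.4, 1 h at room temperature, then GF/C filtration, five buffer washes, scintillation counting. Nonspecific binding set with 10 µM naloxone. Ki from logistic fit. Mean ± S.E.M., ≥3 assays in duplicate. DOR/MOR ratio taken from the Ki values.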

[7] = molecular target: T2, Kappa-type opioid receptor; experiment: Displacement of [3H]diprenorphine from human kappa-opioid receptor expressed in CHO cell membrane for 1 hr by liquid scintillation counting analysis; type: cell membranes; in short: as §1
Mu-type opioid receptor [8] = molecular target: T3, Mu-type opioid receptor (Rattus norvegicus, UniProt P33535); experiment: Displacement of [3H]diprenorphine from rat mu-opioid receptor expressed in C6 cell membrane for 1 hr by liquid scintillation counting analysis; type: cell membranes
T3 sequence (P33535 whole entry): as above

Mus musculus [9] = experiment: Antinociceptive activity in C57BL/6 mouse assessed as tail withdrawal latency upto 10 mg/kg, ip measured after 30 mins by warm water tail withdrawal assay; type: functional, organism-based
Mu-type opioid receptor [10] = molecular target: T3, Mu-type opioid receptor; experiment: Agonist activity at rat mu-opioid receptor expressed in C6 cell membrane assessed as [35S]GTPgammaS binding for 1 hr by liquid scintillation counting analysis; type: functional, cell membranes
Mus musculus [11] = experiment: Antinociceptive activity in C57BL/6 mouse assessed as tail withdrawal latency time at 10 mg/kg, ip measured after 30 mins by warm water tail withdrawal assay; type: functional
Mus musculus [12] = experiment: Antinociceptive activity in C57BL/6 mouse assessed as time duration of action at 10 mg/kg, ip measured after 30 mins by warm water tail withdrawal assay; type: functional
In short: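 Male C57BL/6 mice given a single 10 mg/kg ip dose. Tail withdrawal from 50 °C water, 20 s cutoff, measured at varying times after dosing to follow duration of action. n=6.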

Plasma = experiment: Stability in C57BL/6 mouse plasma after 30 mins; type: ADME, cell-free; conditions: 0.5 h
Mus musculus [13] = experiment: Antinociceptive activity in ip dosed C57BL/6 mouse assessed as tail withdrawal latency measured 30 mins after drug challenge by warm water tail withdrawal assay; type: functional; conditions: for ED50: C57BL/6, Tail, 0.5 h
Mus musculus [14] = experiment: Antinociceptive activity in ip dosed C57BL/6 mouse assessed as tail withdrawal latency pretreated with 1 mg/kg naltrexone for 30 mins measured 30 mins after drug challenge by warm water tail withdrawal assay; type: functional; conditions: C57BL/6, Tail
In short: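 Male C57BL/6 mice pretreated ip with 1 mg/kg naltrexone or saline 30 min before cumulative ip dosing to 3.2, 10 and 32 mg/kg. Tail withdrawal latency from 50 °C water, 20 s cutoff, read 30 min after each dose. ED50 from the dose-response.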

T1 sequence (P33533 whole entry): as the sequence (P33533 whole entry) above

Structure (SMILES) | EC50 ([1]; read-out: EC50) [nM] | EC50 ([2]; read-out: EC50) [nM] | Ki [3] [nM] | Activity [4] | Activity [5] | Activity [6] | Ratio Ki (Rattus norvegicus) | Ki [7] [nM] | Ki (Mu-type opioid receptor [8]) [nM] | Activity (Mus musculus [9]) | EC50 (Mu-type opioid receptor [10]; read-out: EC50) [nM] | EC50 ([1]; c6) | EC50 ([2]; cho) | Time (Mus musculus [11]) [s] | Time (Mus musculus [12]) [h] | Stability (Plasma) | Activity (Mus musculus [13]) | ED50 (Mus musculus [13]) [mg/kg] | ED50 (Mus musculus [14]) [mg/kg] | EC50 (Mu-type opioid receptor [10]; c6)
CC(=O)N1CC[C@@H](NC(=O)[C@@H](N)Cc2c(C)cc(O)cc2C)c2cc(Cc3ccccc3)ccc21 | 68 | > 1300 | 1.8 | 26% | 29% | 76% | 14 | 87 | 0.13 | inactive | 6 |  |  |  |  |  |  |  |  | 
Cc1cc(O)cc(C)c1C[C@H](N)C(=O)N[C@@H]1CCCc2ccc(Cc3ccc4ccccc4c3)cc21 |  |  | 12 |  |  | 72% |  | 92 | 0.06 | inactive | 4.4 | Not Active | Not Active |  |  |  |  |  |  | 
Cc1cc(O)cc(C)c1C[C@H](N)C(=O)N[C@@H]1CCNc2ccc(Cc3ccc4ccccc4c3)cc21 |  |  |  | inactive | inactive | 96% |  |  |  |  |  |  |  | 10 |  |  |  |  |  | 
CC(=O)N1CC[C@@H](NC(=O)[C@@H](N)Cc2c(C)cc(O)cc2C)c2cc(Cc3ccc4ccccc4c3)ccc21 |  |  | 0.23 | inactive | inactive | 87% | 6 | 48 | 0.04 |  | 0.93 | Not Active | Not Active |  | >3 | Stable | Dose-dependent effect | 4.72 | 15.1 | 
Cc1cc(O)cc(C)c1C[C@H](N)C(=O)N[C@@H]1CCNc2ccc(CC3Cc4ccccc4C3)cc21 |  |  |  | inactive | 38% | 86% | 26 |  |  | inactive |  |  | Not Active |  |  |  |  |  |  | 
Cc1cc(O)cc(C)c1C[C@H](N)C(=O)N[C@@H]1CCCc2ccc(CC3CCCCC3)cc21 |  | 350 | 14 | inactive | 25% | inactive | 117 | 20 |  |  |  | Not Active |  |  |  |  |  |  |  | Not Active
Cc1cc(O)cc(C)c1C[C@H](N)C(=O)N[C@@H]1CCNc2ccc(Cc3ccccc3)cc21 |  |  |  |  |  |  |  |  |  |  |  |  |  |  | >1 |  |  |  |  | 
CN1CC[C@]23c4c5ccc(O)c4O[C@H]2[C@@H](O)C=C[C@H]3[C@H]1C5 [MORPHINE] |  |  |  |  |  |  |  |  |  |  |  |  |  |  |  |  |  | 4.73 |  | 
Cc1cc(O)cc(C)c1C[C@H](N)C(=O)N[C@@H]1CCNc2ccc(Cc3cccc4ccccc34)cc21 |  |  |  | 15% |  | 93% |  |  |  |  |  |  |  |  |  |  |  |  |  | 
Cc1cc(O)cc(C)c1C[C@H](N)C(=O)N[C@@H]1CCNc2ccc(CC3CCc4ccccc43)cc21 (mixture of isomers) |  | 180 | 6.8 |  | 52% | 16% |  | 19 | 0.05 |  | 9 | Not Active |  |  |  |  |  |  |  | 
CC(=O)N1CC[C@@H](NC(=O)[C@@H](N)Cc2c(C)cc(O)cc2C)c2cc(Cc3cccc4ccccc34)ccc21 |  |  | 1.3 | inactive | inactive | 70% | 22 | 4.3 | 0.06 | inactive | 0.48 | Not Active | Not Active |  |  | Stable |  |  |  | 
CC(=O)N1CC[C@@H](NC(=O)[C@@H](N)Cc2c(C)cc(O)cc2C)c2cc(CC3CCCCC3)ccc21 | 14 | 240 | 0.32 | 26% | 33% | 70% | 11 | 8.4 | 0.03 | inactive | 0.61 |  |  |  |  |  |  |  |  | 
CC(=O)N1CC[C@@H](NC(=O)[C@@H](N)Cc2c(C)cc(O)cc2C)c2cc(CC3Cc4ccccc4C3)ccc21 |  | 610 | 0.44 | inactive | 60% | 84% | 9 | 12 | 0.05 |  | 0.56 | Not Active |  | 11 |  |  |  |  |  | 
Cc1cc(O)cc(C)c1C[C@H](N)C(=O)N[C@@H]1CCNc2ccc(CC3CCCCC3)cc21 |  | 97 | 3.4 | inactive | 36% | 57% | 79 | 6.2 | 0.043 | inactive | 2.6 | Not Active |  |  |  |  |  |  |  | 
CC(=O)N1CC[C@@H](NC(=O)[C@@H](N)Cc2c(C)cc(O)cc2C)c2cc(CC3CCc4ccccc43)ccc21 (mixture of isomers) |  |  | 0.84 |  | 26% | 39% |  | 15 | 0.03 |  | 15 | Not Active |  |  |  |  |  |  |  | 
Cc1cc(O)cc(C)c1C[C@H](N)C(=O)N[C@@H]1CCCc2ccc(Cc3cccc4ccccc34)cc21 |  |  | 5 | inactive | inactive | 58% | 13 | 63 | 0.39 | inactive | 14 | Not Active | Not Active |  |  |  |  |  |  | 
Cc1cc(O)cc(C)c1C[C@H](N)C(=O)N[C@@H]1CCCc2ccc(Cc3ccccc3)cc21 |  |  | 4 |  |  | 64% |  | 19 | 0.045 |  | 2.9 | Not Active | Not Active | 14 |  |  |  |  |  | 
